According to PMC4242840 (The Journal of Cell Biology, 2014):
“Also recorded” adds a separate entry of the source.

Experiments:
[1] = molecular target: T1, Rsa4 β-propeller (Rsa4Δ136) (S. cerevisiae, UniProt P25382 137-515); experiment: ITC
T1 sequence: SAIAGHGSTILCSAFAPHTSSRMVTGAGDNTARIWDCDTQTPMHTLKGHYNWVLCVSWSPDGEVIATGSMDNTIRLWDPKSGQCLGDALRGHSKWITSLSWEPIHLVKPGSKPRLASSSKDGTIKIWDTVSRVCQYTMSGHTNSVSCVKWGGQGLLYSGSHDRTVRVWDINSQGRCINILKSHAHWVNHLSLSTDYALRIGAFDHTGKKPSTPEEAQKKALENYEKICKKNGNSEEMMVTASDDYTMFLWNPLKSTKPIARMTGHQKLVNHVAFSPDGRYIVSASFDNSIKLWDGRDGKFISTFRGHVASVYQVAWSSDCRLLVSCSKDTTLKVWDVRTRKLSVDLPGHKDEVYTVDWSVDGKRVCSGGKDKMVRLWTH

[2] = molecular target: T2, HIS6-TEV-Rsa4 full-length (S. cerevisiae, UniProt P25382 1-515); experiment: pull-down
T2 sequence: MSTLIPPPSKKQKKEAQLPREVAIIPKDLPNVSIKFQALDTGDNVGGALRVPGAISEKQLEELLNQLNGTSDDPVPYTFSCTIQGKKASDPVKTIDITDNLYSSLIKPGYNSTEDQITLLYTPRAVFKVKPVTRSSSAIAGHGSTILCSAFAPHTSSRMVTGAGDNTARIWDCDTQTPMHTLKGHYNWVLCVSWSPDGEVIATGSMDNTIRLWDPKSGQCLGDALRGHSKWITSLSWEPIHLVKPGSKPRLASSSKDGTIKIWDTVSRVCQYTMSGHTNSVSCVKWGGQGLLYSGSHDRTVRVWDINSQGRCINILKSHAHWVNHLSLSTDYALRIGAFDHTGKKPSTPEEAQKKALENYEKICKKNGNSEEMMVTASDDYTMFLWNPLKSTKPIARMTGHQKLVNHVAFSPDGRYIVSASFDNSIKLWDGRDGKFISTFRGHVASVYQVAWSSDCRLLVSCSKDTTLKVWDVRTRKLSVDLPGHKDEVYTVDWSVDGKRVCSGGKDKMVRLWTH

[3] = system: Nsa2 shuffle strain (nsa2Δ); experiment: complementation of nsa2Δ; type: cell-based, Saccharomyces cerevisiae; settings: SDC+FOA, 30°C, 2 or 3 d
wild-type yeast growth = experiment: dominant-negative phenotype upon GAL overexpression in wild-type yeast; type: cell-based, Saccharomyces cerevisiae; settings: GAL promoter, galactose medium, 30°C, 2 or 3 d
pre-60S particles [4] = experiment: association with pre-60S particles; type: cell-based, Saccharomyces cerevisiae
How it was run: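 Wild-type yeast expressed plasmid-borne NSA2-FTpA or nsa2 Y90A-FTpA. Cells were treated with cycloheximide for 15 min and lysed with glass beads. Whole-cell lysates were fractionated on 10–50% sucrose gradients (16 h, 27,000 rpm, 0.4 ml fractions), and fractions were probed by Western blot with anti-ProtA to detect tagged Nsa2.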

[5] = system: 60S subunit formation and nuclear export; experiment: 60S biogenesis/export upon overexpression; type: cell-based, Saccharomyces cerevisiae; settings: galactose-containing medium, 6 h (nsa2) or 8 h (rsa4)
How it was run: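 Wild-type yeast carried plasmids for the 60S reporter Rpl25-EGFP and mRFP-Nop1, plus 2μ GAL-driven NSA2 alleles. Cells were shifted to galactose medium for 6 h (Nsa2), washed in water and imaged at room temperature (100× oil objective, EGFP/Cy3 filters). For profiles, cells were treated with cycloheximide for 15 min, lysed with glass beads and run on 10–50% sucrose gradients (16 h, 27,000 rpm), recorded at 254 nm.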

[6] = system: 60S subunit production / pre-60S composition; experiment: pulse-chase labeling with affinity purification of Rpl25; type: cell-based, Saccharomyces cerevisiae
How it was run: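 Strain DS1-2b carried an amber-suppressor tRNA/synthetase plasmid and a GAL plasmid co-expressing 2×HA-TAG-Rpl25-FTpA with wild-type or Y90A Nsa2. After 60 min galactose induction, O-methyl-tyrosine was added as a 7 min pulse, followed by a 20 min chase with tetracycline and glucose. Rpl25 was TAP-purified, run on SDS-PAGE with Coomassie staining, and bands were identified by mass spectrometry.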

[7] = system: 25S rRNA helices H89, H90, H42; experiment: UV cross-linking and analysis of cDNA; type: binding, Saccharomyces cerevisiae; settings: in vivo UV cross-linking, % of hits
How it was run: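 Yeast culture was UV-irradiated to cross-link protein to RNA, then lysed with zirconia beads. Nsa2-His-TEV-ProtA was bound to IgG-Sepharose and eluted with TEV. The eluate was RNase-treated and denatured, and Nsa2 was repurified on Ni-NTA under denaturing conditions. Cross-linked RNA was ligated to 3′ and 5′ DNA linkers and sequenced; hits were mapped to rRNA helices.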

HIS6-Rsa4 WD40 domain = molecular target: T3, HIS6-Rsa4 WD40 domain (S. cerevisiae, UniProt P25382 112-515); experiment: pull-down
T3 sequence: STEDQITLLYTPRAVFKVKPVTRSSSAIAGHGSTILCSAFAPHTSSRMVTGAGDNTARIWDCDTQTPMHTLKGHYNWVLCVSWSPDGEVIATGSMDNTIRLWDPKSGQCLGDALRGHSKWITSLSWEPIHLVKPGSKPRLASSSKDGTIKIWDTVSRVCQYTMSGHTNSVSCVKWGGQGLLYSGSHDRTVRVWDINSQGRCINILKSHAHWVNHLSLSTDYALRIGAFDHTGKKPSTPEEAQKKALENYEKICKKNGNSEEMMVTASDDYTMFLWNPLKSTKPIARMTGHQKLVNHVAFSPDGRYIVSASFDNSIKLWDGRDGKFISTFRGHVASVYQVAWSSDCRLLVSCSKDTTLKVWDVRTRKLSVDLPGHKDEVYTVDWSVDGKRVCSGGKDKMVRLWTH

pre-60S particles [8] = experiment: affinity purification of Rpl5-FTpA constructs; type: cell-based, Saccharomyces cerevisiae; settings: Flag-TEV-ProtA bait
How it was run: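 Rpl5 variants tagged with Flag-TEV-ProtA were purified from a 2-liter yeast culture pellet. Steps: IgG-Sepharose 90 min, TEV elution 120 min, FLAG beads 45 min, FLAG-peptide elution. Eluates were run alongside pre-60S particles purified via Nsa2-FTpA and FTpA-Rsa4, then analysed by SDS-PAGE and Western blot.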

Molecule: DALPTYLLDRE [Nsa2 peptide (85–95 aa, DALPTYLLDRE)]
- binding result [1]: binds

B1: MBP-Nsa2 (natural protein)
chain: MPQNDYIERHIKQHGKRLDHEERKRKREARESHKISERAQKLTGWKGKQFAKKRYAEKVSMRKKIKAHEQSKVKGSSKPLDTDGDALPTYLLDREQNNTAKAISSSIKQKRLEKADKFSVPLPKVRGISEEEMFKVIKTGKSRSKSWKRMITKHTFVGEGFTRRPVKMERIIRPSALRQKKANVTHPELGVTVFLPILAVKKNPQSPMYTQLGVLTKGTIIEVNVSELGMVTAGGKVVWGKYAQVTNEPDRDGCVNAVLLV
- binding result [2]: binds

B2: MBP-Nsa2 Y90F (natural protein)
chain: MPQNDYIERHIKQHGKRLDHEERKRKREARESHKISERAQKLTGWKGKQFAKKRYAEKVSMRKKIKAHEQSKVKGSSKPLDTDGDALPTFLLDREQNNTAKAISSSIKQKRLEKADKFSVPLPKVRGISEEEMFKVIKTGKSRSKSWKRMITKHTFVGEGFTRRPVKMERIIRPSALRQKKANVTHPELGVTVFLPILAVKKNPQSPMYTQLGVLTKGTIIEVNVSELGMVTAGGKVVWGKYAQVTNEPDRDGCVNAVLLV
- binding result [2]: binds

B3: nsa2 Y90F: Nsa2 with tyrosine 90 mutated to phenylalanine (protein)
chain: MPQNDYIERHIKQHGKRLDHEERKRKREARESHKISERAQKLTGWKGKQFAKKRYAEKVSMRKKIKAHEQSKVKGSSKPLDTDGDALPTFLLDREQNNTAKAISSSIKQKRLEKADKFSVPLPKVRGISEEEMFKVIKTGKSRSKSWKRMITKHTFVGEGFTRRPVKMERIIRPSALRQKKANVTHPELGVTVFLPILAVKKNPQSPMYTQLGVLTKGTIIEVNVSELGMVTAGGKVVWGKYAQVTNEPDRDGCVNAVLLV
modifications: left off: MBP, N-terminal, kept
- growth / viability (complementation) [3]: normal growth

B4: nsa2 Y90A: Nsa2 with tyrosine 90 mutated to alanine (protein)
chain: MPQNDYIERHIKQHGKRLDHEERKRKREARESHKISERAQKLTGWKGKQFAKKRYAEKVSMRKKIKAHEQSKVKGSSKPLDTDGDALPTALLDREQNNTAKAISSSIKQKRLEKADKFSVPLPKVRGISEEEMFKVIKTGKSRSKSWKRMITKHTFVGEGFTRRPVKMERIIRPSALRQKKANVTHPELGVTVFLPILAVKKNPQSPMYTQLGVLTKGTIIEVNVSELGMVTAGGKVVWGKYAQVTNEPDRDGCVNAVLLV
modifications: left off: MBP, N-terminal, kept
- growth / viability (complementation) [3]: nonviable
- dominant-negative phenotype upon overexpression (wild-type yeast growth): dominant lethal
- dominant-negative phenotype upon overexpression (wild-type yeast growth; listed as Nsa2 Y90A): strong dominant-lethal phenotype
- association with pre-60S particles (pre-60S particles [4]; 10–50% sucrose gradient, anti-ProtA Western blot): still associated with pre-60S particles; also recorded: efficiently assembled into preribosomes
- replacement of endogenous Nsa2 in preribosomes (pre-60S particles [4]; upon overexpression): replacement of endogenous Nsa2 within the preribosomes
- effect of overexpression on 60S biogenesis / export [5]: defect in 60S subunit export
- effect of overexpression on 60S biogenesis / export ([5]; listed as Nsa2 Y90A): specific block in nuclear export and formation of 60S subunits
- 60S production in pulse-chase ([6]; 60-min galactose induction, 7 min Ome-Tyr pulse, 20 min chase): arrests 60S biogenesis
- enrichment of methyl-transferases Spb1 and Nop2 ([6]; arrested preribosomal intermediate, HA-Rpl25-Flag-ProtA purification): strongly enriched

B5: Nsa2-His6-TEV-ProtA: Nsa2 tagged with His6-TEV-ProtA used for CRAC (protein, UniProt P40078 1-261, looked up)
Ribosome biogenesis protein …: MPQNDYIERHIKQHGKRLDHEERKRKREARESHKISERAQKLTGWKGKQFAKKRYAEKVSMRKKIKAHEQSKVKGSSKPLDTDGDALPTYLLDREQNNTAKAISSSIKQKRLEKADKFSVPLPKVRGISEEEMFKVIKTGKSRSKSWKRMITKHTFVGEGFTRRPVKMERIIRPSALRQKKANVTHPELGVTVFLPILAVKKNPQSPMYTQLGVLTKGTIIEVNVSELGMVTAGGKVVWGKYAQVTNEPDRDGCVNAVLLV
modifications: His6-TEV-ProtA tag
- CRAC hits on H42 ([7]; rRNA helix H42): 15%
- CRAC hits on H89 ([7]; rRNA helix H89): 60%
- CRAC hits on H90 ([7]; rRNA helix H90): 25%

Molecule: GDALPTYLLDREQ (domain or fragment) [MBP-Nsa2 84–96 aa]
- binding result (HIS6-Rsa4 WD40 domain): binds

B6: wild-type Rpl5: ribosomal protein Rpl5 (uL18), wild type (protein)
chain: MAFQKDAKSSAYSSRFQTPFRRRREGKTDYYQRKRLVTQHKAKYNTPKYRLVVRFTNKDIICQIISSTITGDVVLAAAYSHELPRYGITHGLTNWAAAYATGLLIARRTLQKLGLDETYKGVEEVEGEYELTEAVEDGPRPFKVFLDIGLQRTTTGARVFGALKGASDGGLYVPHSENRFPGWDFETEEIDPELLRSYIFGGHVSQYMEELADDDEERFSELFKGYLADDIDADSLEDIYTSAHEAIRADPAFKPTEKKFTKEQYAAESKKYRQTKLSKEERAARVAAKIAALAGQQ
- co-purified particles / Syo1 (pre-60S particles [8]): only recovered mature 60S subunits, plus Syo1
